PGC1a acetyl inh: lowers PGC1a acetylation signal in U2OS cells. inhibition, % at 15.6 µM. AID 651687. AlphaScreen anti-acetyl-lysine; with virally co-expressed GCN5 acetyltransferase. 350,000 compounds, 0.17% hits;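 active = every replicate shows inhibition of at least 40%; inconclusive = mean inhibition at least 40% but some replicate below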;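 note: 0% = neutral control wells and 100% = positive control wells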
HIV Env fusion: HIV envelope-mediated fusion inhibition; AID 651610; HeLa-JRFL Env/CEM21 cell fusion, luciferase; inhibition, % at 12.3 µM; 360,000 compounds, 1.1% hits;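 active = mean replicate inhibition score of at least 50 and every replicate individually at or above 50; inconclusive = only one of the two criteria met; inactive = mean below 50 and not all replicates reaching 50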;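 note: 0% = plate neutral controls and 100% = maraviroc near 300 nM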
EWS-Fli block: inhibitors of EWS/Fli oncoprotein transcriptional activity; AID 651661; A673 NR0B1-luciferase reporter, viability-normalised; inhibition, % at 12.6 µM; 350,000 compounds, 0.67% hits;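 active = mean inhibition of at least 50% after viability correction, with every replicate also passing that limit; inconclusive = mean reaches 50% but only one of two replicates passes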;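 note: firefly luciferase signal divided by Alamar Blue viability fluorescence both relative to DMSO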
FN deposit inh: fibronectin deposition inhibition. 350,000 compounds, 0.086% hits. inhibition, % at 12.6 µM. AH1F fibroblasts, Alexa488-fibronectin deposition fluorescence, overnight;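 active = mean inhibition across replicates of 30% or more, regardless of how many single replicates reach that level; inconclusive = mean under 30% yet at least half of replicates reach 30%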;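 note: positive control wells lacked labelled fibronectin entirely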
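Material: AH1F fibroblast monolayer depositing Alexa488-labelled fibronectin into matrix | Input: 10000 AH1F cells/well | Medium: DMEM plus 2% serum, read in PBS | Reagent: Alexa488-fibronectin, 24 nM final in well | Compound dosing: One dose per compound, pinned | Schedule: 1 h adhesion, overnight exposure | Measured by: Fluorescence at 485 nm excitation, 525 nm emission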
PAX8 inh HTS: inhibitors of PAX8 transcriptional activity in RMG-I cells | inhibition, % at 12.6 µM | 360,000 compounds, 1.2% hits | RMG-I TPO-luciferase reporter, SteadyGlo, 24 h | AID 652154;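 active = mean replicate inhibition at least 60% with every replicate also reaching 60%; inconclusive = only one of the two criteria is met; inactive = mean below 60% and not all replicates reaching 60%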;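 note: luciferase light reporting Pax8 driven TPO promoter activity; plate controls were median of neutral control wells for no effect and mitoxantrone controls for full effect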
FGF22 binding: binders of recombinant human FGF22 by thermal shift | Q9HCT0 | SYPRO orange fluorescence; percent of sucrose octasulfate shift, DMSO zero | activity (Tm shift, normalised), % at 9.99 µM | 340,000 compounds, 1.5% hits;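 active = mean Tm shift, scaled 0 neutral to 100 positive control, at about 1.3% or above, every replicate too, limit read from the data; inconclusive = no clear call, values can overlap the other calls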
Target sequence (Q9HCT0 whole entry, looked up): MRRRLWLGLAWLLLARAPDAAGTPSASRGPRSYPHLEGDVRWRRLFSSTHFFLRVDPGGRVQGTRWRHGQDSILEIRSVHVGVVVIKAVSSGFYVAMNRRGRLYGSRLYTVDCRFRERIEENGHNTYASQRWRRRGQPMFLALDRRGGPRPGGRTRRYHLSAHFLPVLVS
The depositor's hits bear a star; ? = inconclusive; . = no result shown; ! = not confirmed by another sample; [ ] = another dose, or the depositor's remark. Shown are actives, neighbours in structure and some others; about 3.1% of the full set was active somewhere.

SMILES | PGC1a acetyl inh | HIV Env fusion | EWS-Fli block | FN deposit inh | PAX8 inh HTS | FGF22 binding
COc1cc(/C=C/C(=O)OCC(=O)NC(=O)NC(C)C)ccc1O | 6 | 57* | 20 | -8 | 7 | 0
C[C@H](CO)N1C[C@H](C)[C@@H](CN(C)S(C)(=O)=O)Oc2c(NC(=O)Cc3ccccc3)cccc2C1=O | . | -38 | 2 | 30* | -11 | 0
NS(=O)(=O)c1ccc(CNC(=S)Nc2ccc(F)c(Cl)c2)cc1 | . | -10 | 2 | -1 | -20 | 43*
CC(C)CC#Cc1ccc2c(c1)O[C@H](CN(C)Cc1ccncc1)[C@@H](C)CN([C@H](C)CO)S2(=O)=O | 1 | 32[16.7 µM] | 28 | . | 21 | 0
Cc1ccc(S(=O)(=O)NCc2csc(C)n2)cc1 | -4 | -7 | -4 | 2 | -13 | 0
N/C(=N\OC(=O)c1ccccc1Cl)c1ccccn1 | 8 | . | 54* | . | . | 0
O=C(c1ccncc1)N1C[C@@H]2[C@H](c3ccccc31)[C@H](CO)N2C(=O)CN1CCOCC1 | 8 | . | 4 | 2 | -15 | -1
CCOC(=O)CCCCCC(=O)Nc1ccc2c(c1)CC(=O)N([C@H](C)CO)C[C@H](C)[C@H](CN(C)S(=O)(=O)c1ccc(OC)cc1)O2 | -2 | 96* | 19 | 2 | -13 | 0
CCn1c(SCC(=O)N(C)C2CCS(=O)(=O)C2)nnc1-c1ccccc1 (centres undefined) | . | 12 | 5 | 1 | 12 | 43*
COc1ccc(/C=N/NC(=O)c2cccc(NC(=O)c3ccccc3Cl)c2)c(OC)c1 | 4 | 2 | -11 | -10 | -14 | 0
CC(C)CNC(=O)C1(C)CCCCCN1C(=O)c1csnn1 (centres undefined) | 9 | 14 | -6 | 0 | -9 | 0
C=CCN(C(C(=O)OC)C(C)C)S(=O)(=O)CCNCc1ccccc1 (centres undefined) | -22 | ? | 6 | 12 | -4 | 0
CO[C@H]1CN(C)C(=O)c2cc(NC(=O)c3ccccc3)ccc2OC[C@@H](C)N(C(C)=O)C[C@@H]1C | -4 | . | 1 | . | . | 0
CC(=O)N1[C@H](CN(C(=O)c2ccccc2)C(C)C)[C@H](c2ccccc2)[C@@H]1CO | 2 | . | -7 | . | -3 | .
Cc1nc(SCC(=O)N2CCOCC2)c2c(C)c(C)sc2n1 | . | 18 | -4 | 2 | 2 | 0
C[C@@H]1CN([C@@H](C)CO)C(=O)c2c(c3ccccc3n2C)-c2ccccc2CO[C@@H]1CN(C)C(=O)Nc1cccc(F)c1 | -25 | . | 7 | 7 | . | 0
CCCNC(=O)[C@@H]1[C@@H](CO)[C@@H]2Cn3c(ccc(-c4cccc(F)c4)c3=O)[C@H]1N2Cc1ccccc1F | 1 | . | . | . | -3 | 0
Cc1cc(C)c2nc(C)cc(N/N=C/c3ccc(O)cc3)c2c1 | . | -118 | 67* | 10 | 94* | 0
O=c1cc(CCc2ccccc2)[nH]c(=O)[nH]1 | . | -3 | 0 | 1 | -11 | 0
O=C(C1CC1)N1C[C@@H]2N[C@H](C1)C2c1ccc(-c2cccc(F)c2)cc1 (some centres undefined) | -10 | . | 6 | 2 | 83*! | 0
COc1ccc(NC(=O)CN2C(=O)N(C)Cc3ccccc32)c(C)c1 | . | 13 | 13 | -2 | 11 | 44*
O=C(/C=C/Nc1cccc(F)c1)c1ccco1 | -7 | -130 | . | . | . | .
COc1cc([C@@H]2c3cc4c(cc3[C@@H](O[C@@H]3O[C@@H]5CO[C@@H](C)O[C@H]5[C@H](O)[C@H]3O)[C@H]3COC(=O)[C@H]23)OCO4)cc(OC)c1O | -17 | 45 | 54* | -3 | 28 | 0
CC(C)(CO)CNc1ccn2nccc2n1 | 43* | 38 | -11 | 4 | -29 | 0
CCOC(=O)CS(=O)(=O)c1nc(-c2ccccc2)cc(C(F)(F)F)n1 | 58* | . | . | . | . | .
SMILES | PGC1a acetyl inh | HIV Env fusion | EWS-Fli block | FN deposit inh | PAX8 inh HTS | FGF22 binding
CCC1=Nc2cc(C(=O)NCc3cccnc3)ccc2Sc2ccc(C)cc21 | -13 | -6 | 65* | 8 | 27 | 0
Cc1ccc(Nc2nc3ccccc3s2)cc1 | . | -101 | -39 | -2 | -206 | 1.5*
O=C(Nc1cc(F)cc(F)c1)c1ccc(NCCc2ccccc2)c([N+](=O)[O-])c1 | 4 | -45 | . | . | 4 | .
CO[C@@H]1CN(C)C(=O)c2cc(NC(=O)CC(F)(F)F)ccc2OC[C@H](C)N(C(=O)C2CC2)C[C@@H]1C | . | . | . | -6 | . | .
COc1cccc(F)c1C(C[N+](=O)[O-])c1c(N)n(C)c(=O)n(C)c1=O (centres undefined) | 7 | -44 | 36 | 5 | 100* | 0
C[C@@H]1CN([C@@H](C)CO)C(=O)c2ccccc2-c2ccccc2CO[C@@H]1CN(C)Cc1ccc(Cl)c(Cl)c1 | . | -24 | 3 | -1 | 71* | -1
Cc1ccccc1NC(=S)N(CCc1c(C)[nH]c2ccc(F)cc12)Cc1cccnc1 | . | 14 | 8 | -5 | -10 | .
CCCC(=O)Nc1ccc2c(c1)C(=O)N(C)[C@H]1CC[C@H](CC(=O)OC)O[C@@H]1CO2 | 4 | . | -4 | -37 | . | .
CC(C)NC(=O)N[C@@H]1CC[C@@H](CC(=O)NCc2ccc(Oc3ccccc3)cc2)O[C@@H]1CO | -5 | 0[16.7 µM] | 1 | -1 | 5 | 0
O=C1[C@@H]2Cc3c([nH]c4ccccc34)C(c3cccc(Br)c3)N2C(=O)CN1C1CCN(Cc2ccccc2)CC1 (some centres undefined) | 3 | ? | 20 | -3 | 91* | 0
CC(=O)N(C)C[C@@H]1Oc2cc(-c3cncnc3)ccc2S(=O)(=O)N([C@H](C)CO)C[C@H]1C | 8 | -13[16.7 µM] | -15 | 7 | . | 0
COC(=O)[C@]12C[C@H](CC(=O)NCc3cccs3)C(=O)N(CCC3=CCCCC3)C1=C[C@H](C(C)(C)C)O[C@@H]2C | . | 76* | 21 | -4 | 26 | 0
C=CCNC(=S)Nc1sc2c(c1C(N)=O)CCCC2 | 16 | -2 | -19 | 4 | -59 | 0
COc1cccc(N(C(=O)c2ccco2)c2nc(-c3sc(NC(=O)c4ccco4)nc3C)cs2)c1 | -1 | 44 | 20 | 16 | 99* | 0
CC(C)(C)c1nnc(N/N=C/c2cc(Br)ccc2O)n(N)c1=O | . | 4 | . | 14 | 61* | .
CCOc1ccc2ccccc2c1/C=N\NC(=O)OC | 4 | . | -4 | -9 | 141* | 0
O=C1CSC(=S)N1N=Cc1cccc2ccccc12 | . | 24 | 9 | -3 | 2 | 0
CCOC(=O)[C@]12CCC=C1N(Cc1ccccc1)C(=O)[C@H](CC(=O)NCc1ccc(C)o1)C2 | . | 36 | -7 | . | -17 | 0

High-throughput results: PubChem, Broad Institute
